Data reported in ChEMBL document CHEMBL1146683, “Antiproliferative activity of various flavonoids and related compounds: additive effect of interferon-alpha2b” (Bioorg Med Chem Lett, 2004).
Activity calls are given as the source filed them. The rule behind the calls is not given here.

What was measured:
[1] = test system: WISH; assay: In vitro inhibitory activity against the growth of WISH cell derived from human cervical carcinoma was determined; slight effect; assay type: functional, cell-based
[2] = test system: WISH; assay: (§1) In vitro inhibitory activity against the growth of WISH cell derived from human cervical carcinoma was determined; assay type: functional
Outline: (§2)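 WISH cells (HeLa-derived; grown in MEM with 10% FBS, 2 mM L-glutamine and antibiotics), 10,000 per well. Cells exposed 72 h at 37 °C to a concentration series of compound given in DMSO/ethanol (1:10), with controls solvent-matched. Total cell number read colorimetrically as hexosaminidase level. IC50, the molar concentration giving 50% growth inhibition, was taken from dose–response curves.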

[3] = test system: WISH; assay: In vitro inhibitory activity against the growth of WISH cell derived from human cervical carcinoma was determined; Inactive; assay type: functional, cell-based
[4] = test system: WISH; assay: as §1; assay type: functional, cell-based; outline: as §2
[5] = test system: WISH; assay: In vitro inhibitory activity against the growth of WISH cell derived from human cervical carcinoma was determined; slight reduction in cell growth; assay type: functional, cell-based

`O=c1c(O)c(-c2ccc(O)c(O)c2)oc2cc(O)cc(O)c12` was tested, and the inhibition [1] was “Weak activity”.
`CCOC(=O)/C=C/c1ccc(O)c(O)c1` [ETHYL CAFFEATE] showed an Inhibition [2] of 50%.
For `O=c1cc(-c2ccccc2)oc2ccccc12`, the NA [3] was “inactive”.
For `O=c1cc(-c2ccccc2)oc2c1ccc1ccccc12`, the inhibition [1] was “Weak activity”.
In the case of `O=c1cc(-c2ccccc2)oc2ccc([N+](=O)[O-])cc12`, the inhibition [3] is reported as “inactive”.
In the case of `O=c1cc(-c2ccc(O)cc2)oc2cc(O)cc(O)c12`, the inhibition [1] is reported as “Weak activity”.
Work on `O=c1cc(-c2ccccc2[N+](=O)[O-])oc2ccccc12` yielded an IC50 [4] of roughly 3000 nM and an Inhibition [2] of roughly 70%.
For `O=C1CC(c2ccccc2)Oc2ccccc21` (stereo not drawn), the inhibition [5] was “Weak activity”.
`O=c1cc(-c2ccccc2[N+](=O)[O-])oc2ccc([N+](=O)[O-])cc12` gave an IC50 [4] of roughly 3000 nM and an Inhibition [2] of roughly 70%.
In the case of `O=C(O)/C=C/c1ccccc1`, the inhibition [1] is reported as “slight effect”.
`COc1cc(OC)c2c(=O)cc(-c3ccccc3)oc2c1` was tested, and the inhibition [1] was “slight effect”.
For `CCCCOC(=O)/C=C/c1ccc(O)c(O)c1` [BUTYL CAFFEATE], the IC50 [4] was roughly 3000 nM and the Inhibition [2] was roughly 70%.
For `O=c1cc(-c2ccccc2)oc2cc(O)cc(O)c12`, the inhibition [1] was “Weak activity”.
For `O=C(O)/C=C/c1ccc(O)c(O)c1`, the NA [3] was “inactive”.
With `O=c1cc(-c2ccccc2)oc2ccc3ccccc3c12` the inhibition [1] was “Weak activity”.
